# PubChem BioAssay AID488910 (Broad Institute, 2010)
# Screen size: about 20,000 compounds; about 25 (0.1%) were called active. For the sample, actives were picked, then their nearest neighbours and some compounds at random. Unmarked numbers belong to inactive results.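 The calls were made as follows: active = mean replicate protection from cytokine-induced ATP loss at least 50% and at least 75% of replicates each reaching 50%; inconclusive = meets only one of the two criteria, mean or replicate share; inactive = fails both the mean and replicate share criteria.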
# Experiment: protection of INS-1E cells from cytokine death, primary screen, ATP luminescence, single point (AID 488910)
# Conditions: INS-1E cytokine-induced death, 48 h, at 10 µM, active compounds read high, normalised: neutral wells 0, positive control 100
# How it was run: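 Material: INS-1E rat cells; Quantity: 8000 cells/well; Buffer or medium: phenol-red-free RPMI with 5% fetal bovine serum; Probe or stimulus: cytokine cocktail of IFN-γ, TNF-α and IL-1β; Compound dosing: single test concentration per compound, delivered by pin transfer; Incubation: 48 h co-treatment, 10 min post-lysis read; Signal: CellTiter-Glo luminescence.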
row,SMILES,protection from cytokine-induced ATP loss
1,C[C@H](CO)N1C[C@H](C)[C@H](CN(C)C)Oc2ccc(NC(=O)c3ccncc3)cc2CC1=O,2%
2,C[C@@H]1CN([C@@H](C)CO)C(=O)c2cc(NC(=O)Nc3cccc4ccccc34)ccc2O[C@@H]1CN(C)C(=O)Nc1cccc2ccccc12,-6.66%
3,C[C@@H]1CN([C@@H](C)CO)C(=O)c2cc(NC(=O)CCCN(C)C)ccc2O[C@H]1CN(C)Cc1ccccc1,-3.08%
4,Cc1noc(C)c1NC(=O)N(C)C[C@H]1Oc2ccc(NC(=O)C3CCCCC3)cc2CC(=O)N([C@@H](C)CO)C[C@H]1C,4.09%
5,COc1ccc(NC(=O)N(C)C[C@@H]2Oc3ccc(NC(=O)CCCN(C)C)cc3CC(=O)N([C@H](C)CO)C[C@H]2C)cc1,7.7%
6,COC(=O)CCCCCCC(=O)N/N=C/c1c(Cl)cc(OC)c(OC)c1Cl,2.23%
7,C[C@@H]1CN([C@@H](C)CO)C(=O)c2cccc(NS(=O)(=O)c3cccs3)c2O[C@@H]1CN(C)CC1CC1,-3.04%
8,CNC[C@H]1Oc2ccc(NS(=O)(=O)c3cn(C)cn3)cc2C(=O)N([C@@H](C)CO)C[C@@H]1C,-1.06%
9,C[C@@H]1CN([C@H](C)CO)C(=O)Cc2cc(NC(=O)Cn3cnnn3)ccc2O[C@H]1CN(C)Cc1ccc(C(F)(F)F)cc1,1.99%
10,C[C@@H]1CN([C@H](C)CO)C(=O)Cc2cc(NS(=O)(=O)c3cn(C)cn3)ccc2O[C@@H]1CN(C)C(=O)Nc1ccccc1,10.7%
11,C[C@@H]1CN([C@@H](C)CO)C(=O)c2cccc(NS(=O)(=O)c3cccs3)c2O[C@H]1CN(C)Cc1ccncc1,4.56%
12,CC(C)NC(=O)Nc1ccc2c(c1)CC(=O)N([C@H](C)CO)C[C@@H](C)[C@H](CN(C)S(=O)(=O)c1ccccc1)O2,9.86%
13,C[C@H](CO)N1C[C@H](C)[C@H](CN(C)C(=O)Nc2ccc(F)cc2)Oc2c(NC(=O)c3cnccn3)cccc2C1=O,8.13%
14,C[C@@H]1CN([C@H](C)CO)C(=O)c2cccc(NC(=O)Nc3ccc4c(c3)OCO4)c2O[C@H]1CN(C)S(=O)(=O)c1ccc(Cl)cc1,-2.56%
15,C[C@@H]1CN([C@@H](C)CO)C(=O)Cc2cc(NC(=O)C3CCCCC3)ccc2O[C@@H]1CN(C)C(=O)Nc1ccc(C(F)(F)F)cc1,-12.7%
16,C[C@@H]1CN([C@@H](C)CO)C(=O)c2cccc(NS(=O)(=O)c3ccc(F)cc3)c2O[C@H]1CN(C)S(=O)(=O)c1cccs1,2.23%
